# ChEMBL document CHEMBL2434894, “Pyranoxanthones: Synthesis, growth inhibitory activity on human tumor cell lines and determination of their lipophilicity in two membrane models” (Eur J Med Chem, 2013)
# Legend:
# [1] = Cytotoxicity against Drosophila melanogaster S2 cells; assay type: functional, cell-based
# [2] = Partition coefficient, log Kp of the compound in micelle-HEPES buffer at pH 7.4; assay type: physicochemical
# NCI-H460 = assay: Cytotoxicity against human NCI-H460 cells after 48 hrs by SRB assay; assay type: functional; conditions: NCI-H460, 48 h
# Summary of the method: (§1)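 Cells kept in RPMI-1640 with 5% heat-inactivated FBS at 37 °C and 5% CO2, used in exponential growth at >90% viability (Trypan blue). Seeded per well: MCF-7 and NCI-H460 5 × 10³, A375-C5 7.5 × 10³, HL-60 1 × 10⁴. After 24 h, serial dilutions (0–150, where possible) were given for 48 h; DMSO ≤0.25%. Plates were TCA-fixed (10% adherent, 16.7% HL-60), SRB-stained and read at 510 nm. GI50 taken from curves; mean ± SE, ≥3 experiments; doxorubicin as positive control.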
# MCF7 = assay: Cytotoxicity against human MCF7 cells after 48 hrs by SRB assay; assay type: functional; conditions: MCF7, 48 h; summary of the method: as §1
# [3] = Partition coefficient, log Kp of the compound in liposome-HEPES buffer at pH 7.4; assay type: physicochemical; conditions: artificial membrane
# HL-60 = assay: Cytotoxicity against human HL60 cells after 48 hrs by SRB assay; assay type: functional; conditions: HL-60, 48 h; summary of the method: as §1
# KB = assay: Cytotoxicity against human KB cells; assay type: functional, cell-based
# [4] = Cytotoxicity against human A375-C5 cells after 48 hrs by SRB assay; assay type: functional; conditions: A375-C5, 48 h; summary of the method: as §1
# SMMC-7721 = assay: Cytotoxicity against human SMMC7721 cells; assay type: functional, cell-based
# SGC-7901 = assay: Cytotoxicity against human SGC7901 cells; assay type: functional, cell-based
# HCT-116 = assay: Cytotoxicity against human HCT116 cells; assay type: functional, cell-based
# NCI-H187 = assay: Cytotoxicity against human NCI-H187 cells; assay type: functional, cell-based
# [5] = Cytotoxicity against human BC1 cells; assay type: functional, cell-based
# L1210 = assay: Cytotoxicity against mouse L1210 cells; assay type: functional, cell-based
compound,measurement,setting,value
CC1(C)CCc2cc3oc4cc(O)cc(O)c4c(=O)c3c(O)c2O1,IC50,[1],6.3 µg/mL
CC1(C)C=Cc2c(cc3oc4ccccc4c(=O)c3c2O)O1,log Kp,[2],4.06
same,GI50,NCI-H460,> 150 µM
same,GI50,MCF7,> 150 µM
COc1c2c(cc3c(=O)c4ccccc4oc13)OC(C)(C)C=C2,log Kp,[3],3.94
same,log Kp,[2],4.07
same,GI50,HL-60,11.8 µM
COc1cccc2c1C(=O)c1c(O)c3c(c(O)c1C2=O)C[C@@](O)(C(=O)CO)C[C@@H]3O[C@H]1C[C@H](N)[C@H](O)[C@H](C)O1 [DOXORUBICIN],GI50,HL-60,0.028 µM
COc1c(O)cc2c(=O)c3c(O)c4c(cc3oc2c1CC=C(C)C)OC(C)(C)C=C4 [MANGLEXANTHONE],IC50,KB,1.9 µM
CC1(C)CCc2c(cc3oc4ccccc4c(=O)c3c2O)O1,log Kp,[2],4.32
COc1c2c(cc3c(=O)c4ccccc4oc13)OC(C)(C)CC2,log Kp,[3],3.92
same,log Kp,[2],3.88
same,GI50,HL-60,31.8 µM
same,GI50,[4],42.5 µM
same,GI50,NCI-H460,47.3 µM
same,GI50,MCF7,45.1 µM
COc1cc2c(c3oc4ccccc4c(=O)c13)OC(C)(C)C=C2,log Kp,[3],3.32
same,log Kp,[2],3.33
same,GI50,HL-60,9.6 µM
same,GI50,[4],69.5 µM
CC1(C)CCc2cc3oc4ccccc4c(=O)c3c(O)c2O1,log Kp,[3],3.96
same,log Kp,[2],3.88
same,GI50,HL-60,26.1 µM
same,GI50,[4],> 150 µM
same,GI50,NCI-H460,> 150 µM
same,GI50,MCF7,> 150 µM
COc1cc2c(c3oc4ccccc4c(=O)c13)OC(C)(C)CC2,log Kp,[3],3.08
same,log Kp,[2],3.46
same,GI50,HL-60,30.9 µM
same,GI50,[4],> 100 µM
same,GI50,MCF7,> 100 µM
CC1(C)C=Cc2c(cc(O)c3c(=O)c4ccccc4oc23)O1,log Kp,[2],4.02
same,GI50,NCI-H460,> 150 µM
same,GI50,MCF7,> 150 µM
COc1c2c(cc3oc4ccccc4c(=O)c13)CCC(C)(C)O2,log Kp,[3],3.09
same,log Kp,[2],3.58
same,GI50,HL-60,37.6 µM
same,GI50,[4],> 150 µM
same,GI50,NCI-H460,> 150 µM
CC(C)=CCc1c2c(c3oc4cc(O)c(O)cc4c(=O)c3c1O)C=CC(C)(C)O2 [CUDRATRICUXANTHONE],IC50,SMMC-7721,4.1 µM
same,IC50,SGC-7901,4.1 µM
same,IC50,HCT-116,4.1 µM
CC1(C)CCc2cc(O)c3c(=O)c4ccccc4oc3c2O1,log Kp,[2],4.28
same,GI50,HL-60,> 50 µM
same,GI50,[4],> 50 µM
same,GI50,NCI-H460,> 50 µM
same,GI50,MCF7,> 50 µM
CC(C)=CCc1c(O)cc2oc3cc(O)c4c(c3c(=O)c2c1O)CCC(C)(C)O4,IC50,NCI-H187,3.9 µg/mL
same,IC50,[5],3.9 µg/mL
same,IC50,KB,3.9 µg/mL
CC1(C)C=Cc2cc3oc4ccccc4c(=O)c3c(O)c2O1,log Kp,[3],4.17
same,log Kp,[2],4.15
same,GI50,HL-60,38.9 µM
same,GI50,[4],29.6 µM
same,GI50,NCI-H460,31.7 µM
same,GI50,MCF7,39.6 µM
COc1c2c(cc3oc4ccccc4c(=O)c13)C=CC(C)(C)O2,log Kp,[3],3.54
same,log Kp,[2],3.76
same,GI50,HL-60,9.6 µM
same,GI50,[4],47.4 µM
same,GI50,NCI-H460,42.9 µM
CC1(C)C=Cc2ccc3c(=O)c4ccccc4oc3c2O1,log Kp,[3],3.42
same,log Kp,[2],3.5
same,GI50,HL-60,3.2 µM
same,GI50,[4],6.2 µM
same,GI50,NCI-H460,32.9 µM
same,GI50,MCF7,13.3 µM
CC1(C)C=Cc2c(cc3c(=O)c4ccccc4oc3c2O)O1,log Kp,[3],3.06
same,log Kp,[2],3.29
same,GI50,HL-60,> 70 µM
same,GI50,[4],> 150 µM
same,GI50,NCI-H460,> 150 µM
same,GI50,MCF7,108 µM
CC1(C)CCc2c(cc(O)c3c(=O)c4ccccc4oc23)O1,log Kp,[2],4.27
CC1(C)C=Cc2cc(O)c3c(=O)c4ccccc4oc3c2O1,log Kp,[2],4.08
same,GI50,HL-60,6.4 µM
same,GI50,[4],> 100 µM
COc1c2c(cc3c(=O)c4ccccc4oc13)C=CC(C)(C)O2,log Kp,[3],3.88
same,log Kp,[2],3.83
same,GI50,[4],> 150 µM
same,GI50,NCI-H460,> 150 µM
same,GI50,MCF7,> 150 µM
CC1(C)C=Cc2c(ccc3oc4ccccc4c(=O)c23)O1,log Kp,[3],4.14
same,log Kp,[2],4.1
same,GI50,HL-60,36.7 µM
same,GI50,[4],37.9 µM
same,GI50,NCI-H460,44.5 µM
same,GI50,MCF7,50.9 µM
COc1cc(OC)c2c(=O)c3c(O)c4c(c(OC)c3oc2c1OC)OC(C)(C)C=C4,IC50,L1210,3.51 µg/mL
COc1ccc2c(=O)c3c(OC)c4c(c(OC)c3oc2c1OC)OC(C)(C)C=C4,IC50,L1210,4.23 µg/mL
